Compound activity deposited in PubChem BioAssay by several laboratories.
Insulin prom up = insulin promoter activators in MIN6 cells, imaging, high-content screening, mouse beta cells. MIN6 insulin promoter-GFP reporter; active compounds read high. z-score at 5 µM. 190,000 compounds, 0.3% hits;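 active = z-score above 3 at 5 µM with at least 500 cells counted in the well; inconclusive = wells under 500 cells, flagged as cytotoxic or low count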
INS promoter inh = inhibitors of insulin promoter-driven GFP, primary screen, imaging, TRM-6 cells (human fetal islet line), eGFP reporter, cell count | AID 1273, 2008 | reporter expression induced with tamoxifen | inhibition, % at 2 µM | 130,000 compounds, 0.9% hits;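 active = inhibition above the mean plus 3 SD, with well images judged a real hit on visual review, cut at about 60% in these data, passing the limit was not always enough; inconclusive = inhibition over the cutoff but images rejected on review; inactive = inhibition not above the cutoff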
RAM network inh = inhibitors of the yeast RAM network, primary screen, dse1pr::URA3 reporter, 5-FOA selection | S. cerevisiae dse1pr::URA3 reporter, 5-FOA growth OD615, 2 d; analog-sensitive cbk1-as2 kinase mutant strain | inhibition, % at 50 µM | 190,000 compounds, 1.8% hits;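 active = inhibition above a set limit, 3 SD over mean compound inhibition, cut at about 8.4% in these data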;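 also: inhibition rescues growth on 5-FOA so higher OD means more RAM inhibition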
Yeast lifespan up = compounds extending yeast replicative lifespan, primary screen, S. cerevisiae, OD615; S. cerevisiae growth with nicotinamide; deaD strain in restrictive glucose medium; inhibition of the nicotinamide effect, % at 10 µM; 130,000 compounds, 0.68% hits; AID 775, 2007;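 active = inhibition above a set limit, placed 3 SD over the median of all compounds, cut at about 26% in these data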
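Assay system: engineered S. cerevisiae DeaD replicative-lifespan strain, galactose-grown log-phase cells; Buffer or medium: CSMM-D glucose medium, restrictive; Probe or stimulus: nicotinamide 1.5 mM; Compound: single dose 10 µM compound, 0.25% DMSO; Schedule: 4 h preincubation then 48 h treatment at 30 °C; Technique: OD615 measurement.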
Yeast growth inh = growth inhibitors of yeast BB579 in restrictive medium, primary screen, yeast lifespan-shortening project, S. cerevisiae. AID 804, 2007. OD615, 48 h. inhibition, % at 10 µM. 140,000 compounds, 0.51% hits;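 active = inhibition above a set limit, 3 SD over the mean compound inhibition, cut at about 44% in these data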
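Detection: OD615 turbidity measurement; Material: Saccharomyces cerevisiae DeaD strain BB579, replicative lifespan model yeast; Timing: 48 h exposure, 30 °C; Doses: single 10 µM dose; Medium: CSMM-D restrictive synthetic medium containing dextrose (glucose); Controls: amphotericin B at 10 µg/mL as positive control.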
Large screens that a line does not name were inactive. An excerpt weighted towards active compounds, which were near 3.1% of everything screened.

Cn1c(=O)oc2cc(S(=O)(=O)N3CCN(c4ccc(F)cc4)CC3)ccc21	INS promoter inh 70
O=C(NCCc1ccccc1)C(NS(=O)(=O)c1cccc2nsnc12)c1ccccc1 (configuration not stated)	none
COc1ccc(N(CC(=O)N2CCc3ccccc32)S(=O)(=O)c2c(C)nn(C)c2C)cc1	RAM network inh 8.9 (no result: INS promoter inh)
COc1cc(/C=C(/C#N)C(=O)Nc2ccccc2)ccc1OCc1ccc(C(=O)O)cc1	none (no result: Insulin prom up, INS promoter inh, Yeast lifespan up, Yeast growth inh)
CCCc1cc(=O)[nH]c(SCC(=O)Nc2ccc(C)cc2)n1	RAM network inh 8.5 (no result: INS promoter inh, Yeast lifespan up, Yeast growth inh)
CCOC(=O)c1c(NCC2CCCO2)c2ccccc2[nH]c1=O (configuration not stated)	none
CC(=O)Nc1ccc(S(=O)(=O)Oc2cccc(/C=N/N=C3/NC(=O)C(CC(=O)O)S3)c2)cc1 (configuration not stated)	none (no result: INS promoter inh, Yeast lifespan up, Yeast growth inh)
COCCNC(=O)c1onc(CSc2cc(C)cc(C)c2)c1C(=O)NCCOC	none (no result: INS promoter inh, RAM network inh, Yeast lifespan up, Yeast growth inh)
CCOC(=O)CSc1nnc(CNC(=O)c2ccc(S(=O)(=O)N3CCCC3)cc2)n1C	INS promoter inh 90 (no result: Insulin prom up)
Cc1cc2ccccc2nc1SCC(=O)N1c2ccccc2CC1C (configuration not stated)	INS promoter inh 100
Cc1cccc(N2C(=O)C(Oc3ccc(Cl)cc3Cl)C2C=O)c1C (configuration not stated)	Yeast lifespan up 51
O=C(Oc1c(CN2CCOCC2)cc(Cl)c2cccnc12)c1ccc(F)cc1	Yeast lifespan up 28
O=C(CN1CCN(CC(=O)Nc2ccccc2C(F)(F)F)CC1)Nc1ccccc1F	INS promoter inh 85
CCOC(=O)CSc1nc2cc(C)ccc2cc1C#N	INS promoter inh inconclusive
Cn1cc([N+](=O)[O-])c(C(=O)N/N=C/c2ccc3c(c2)OCO3)n1	INS promoter inh 78 (no result: Yeast lifespan up, Yeast growth inh)
CC(C)(C)N(Cc1ccccc1)C(=O)CSc1nnc(CNc2ccc(F)cc2)o1	RAM network inh 8.6
O=c1c(Cl)c(NCCCO)cnn1-c1nc2ccccc2[nH]1	Yeast lifespan up 81
Cc1ccc(OC/C(O)=C(\C#N)c2nc3ccccc3s2)cc1	Yeast lifespan up 27.8
CC(=O)Nc1nc(-c2ccc([N+](=O)[O-])cc2)cs1	none (no result: Yeast lifespan up, Yeast growth inh)
CCN(c1ccc(NC(=O)COC(=O)CCc2cc(OC)c(OC)c(OC)c2)cc1)C(C)C	none (no result: Yeast lifespan up, Yeast growth inh)
Cc1nc2ccccc2n1-c1ccccc1	Yeast lifespan up 54 (no result: INS promoter inh)
CCOC(=O)c1c(NC(=O)CSc2nnc(Cc3ccccc3)o2)sc(C(C)=O)c1C	RAM network inh 9.0
Cc1ccc(S(=O)(=O)N(C)C)cc1NC(=O)COC(=O)c1sc2cc(Cl)ccc2c1Cl	none (no result: INS promoter inh, RAM network inh, Yeast lifespan up, Yeast growth inh)
CCCCN(C)C1=Nc2cccc3cccc1c23	INS promoter inh 75 (no result: Insulin prom up)
Cc1ccc(S(=O)(=O)N2CCNC(=O)CC2)cc1	none (no result: Yeast lifespan up, Yeast growth inh)
O=C(N/N=C/c1ccc[nH]1)c1cc(-c2ccc(Cl)cc2)nc2ccccc12	none (no result: INS promoter inh, Yeast lifespan up, Yeast growth inh)
CC(=O)NC(=S)Nc1ccc(NC(=O)COc2ccc(C(C)C)cc2)cc1	INS promoter inh 75
OCCN1CCN(Cc2cc(Cl)c3cccnc3c2O)CC1	none
Cc1ccc(/C=N/NC(=O)CN(Cc2ccccc2)S(=O)(=O)c2ccc3c(c2)OCCO3)cc1	none
C/C(=C\c1ccco1)C1C(C#N)=C(N)OC2=C1C(=O)CC(C)(C)C2 (configuration not stated)	INS promoter inh inconclusive
O=C(CNC(=S)N(Cc1ccccc1)Cc1cccs1)NCc1ccc(F)cc1	RAM network inh 8.8 (no result: Yeast lifespan up, Yeast growth inh)
Cc1nn(C)c(C)c1S(=O)(=O)N(CC(=O)N1CCc2ccccc21)c1ccc(C(C)C)cc1	none (no result: INS promoter inh)
CCN(CC)S(=O)(=O)c1ccc(C(=O)NCCSc2c[nH]c3ccccc23)cc1	RAM network inh 8.7
O=C(N/N=C/c1ccccc1)c1c(O)c2ccccc2[nH]c1=O	Yeast lifespan up 59 (no result: INS promoter inh)
COc1ccc(OC)c(NC(=O)CC2SC(=NCc3ccccc3)NC2=O)c1 (configuration not stated)	none (no result: INS promoter inh, Yeast lifespan up, Yeast growth inh)
CC1=C(C(=O)OCc2ccccc2)C(c2ccc(-c3ccccc3)cc2)NC(=O)N1CCCCCC(=O)O (configuration not stated)	RAM network inh 11
O=C1CCCN2N=C(SCC(=O)N3N=C(c4ccc(Br)cc4)CC3c3ccc(F)cc3)SC2=N1 (configuration not stated)	RAM network inh 11 (no result: Yeast lifespan up, Yeast growth inh)
CCc1nc(-c2ccc(-c3ccc(OC)cc3)nc2OC)no1	none (no result: Insulin prom up)
Fc1ccc2nc3[nH]c4ccccc4c3nc2c1	INS promoter inh 91, RAM network inh 8.9, Yeast growth inh 63
Oc1c(C(Nc2nc3ccccc3s2)c2ccco2)ccc2cccnc12 (configuration not stated)	Yeast growth inh 74 (no result: INS promoter inh)
Fc1ccc(-c2csc(/C=C/c3ccc4c(c3)OCO4)n2)cc1	none
CCOC(=O)c1nnn(-c2nonc2N)c1-c1ccc(OCC)cc1	Insulin prom up 3.8
Cc1nn2c(C(F)(F)F)cc(-c3ccc(Cl)cc3)nc2c1C(=O)N1CCOCC1	INS promoter inh 78.6
COc1ccc(-c2nnc(SCc3ccc(C(=O)O)cc3)n2N)cc1	none (no result: INS promoter inh, RAM network inh, Yeast lifespan up, Yeast growth inh)
CC(C)CNC(=O)c1oc2ccccc2c1COc1ccccc1	RAM network inh 8.9
CCN1C(=O)N[C@@H](c2ccc(Br)cc2)C(C(=O)OC)=C1C	INS promoter inh 65
Cc1ccc(Nc2nnc(-c3ccncc3)s2)c(Br)c1	none (no result: INS promoter inh)
NS(=O)(=O)c1cccc(NC(=O)COC(=O)/C(=C/c2cccs2)c2cccs2)c1	none
CCOC(=O)CN(C(=O)CSc1nnc(CNc2ccc(F)cc2)o1)c1ccccc1	none (no result: Insulin prom up, INS promoter inh)
CCC1=C(OC(=O)N(CC)CC)N2C(=O)OC(=NCCc3c[nH]c4ccccc34)[C@]2(Cc2ccccc2)[C@H]2C1=CC[C@H]1C(=O)NC(=O)[C@H]12	none (no result: INS promoter inh, RAM network inh, Yeast lifespan up, Yeast growth inh)
CCCOc1ccc(Oc2nc(-c3ccncc3)nc3ccccc23)cc1	none (no result: INS promoter inh, RAM network inh, Yeast lifespan up, Yeast growth inh)
COc1ccc(C(c2sc3nc(C)nn3c2O)N2CCC(C(N)=O)CC2)cc1OC (configuration not stated)	INS promoter inh 80
Cc1ccc(C2=NN(CCC(=O)NCCC(C)C)C(=O)CC2)cc1	none
O=CC1=C(N2CCOCC2)/C(=C/c2ccc(Cl)cc2)CC1	none (no result: INS promoter inh, Yeast lifespan up, Yeast growth inh)
COc1cc(-c2nnc(SCc3ccccc3Cl)o2)cc(OC)c1OC	RAM network inh 10.6 (no result: INS promoter inh)
Cc1nn2c(-c3ccccc3)nnc2c2ccccc12	none
Cc1cc(C)n(-c2ccc(F)cc2CN2CCN(Cc3ccccc3)C(CCO)C2)n1 (configuration not stated)	none (no result: INS promoter inh, Yeast lifespan up, Yeast growth inh)
Cc1cc(C)c2nc(NNC(=O)c3cc(=O)c4ccccc4o3)sc2c1	RAM network inh 9.5 (no result: INS promoter inh, Yeast lifespan up, Yeast growth inh)
Cc1ccc2nc(NC(=O)CSc3nnc(C)c(=O)n3N)sc2c1	RAM network inh 8.9
O=C(O)CCc1ccc(-c2cccs2)n1CCC(=O)O	none
Cc1cccc(C)c1N1CCN(S(=O)(=O)c2ccc(F)cc2)CC1	RAM network inh 9.2
CN(C)c1ccc(/C=C(/C#N)C(=O)NCc2ccccc2)o1	Insulin prom up 16
COc1ccc(C2Nc3ccccc3C(=O)N2NS(=O)(=O)c2ccccc2)cc1OC (configuration not stated)	none (no result: Yeast lifespan up, Yeast growth inh)
